Measurements from different studies.
Somatostatin receptor type 2: Somatostatin receptor type 2 (Rattus norvegicus, UniProt P30680)
BCHE: Cholinesterase (BCHE, Equus caballus, UniProt P81908)
SIRT3: NAD-dependent protein deacetylase sirtuin-3, mitochondrial (SIRT3, Homo sapiens, UniProt Q9NTG7)
PTPN9: Tyrosine-protein phosphatase non-receptor type 9 (PTPN9, Homo sapiens, UniProt P43378)
NTRK2: BDNF/NT-3 growth factors receptor (NTRK2, Homo sapiens, UniProt Q16620)
PTPN11: Tyrosine-protein phosphatase non-receptor type 11 (PTPN11, Homo sapiens, UniProt Q06124)
PTGS1: Prostaglandin G/H synthase 1 (PTGS1, Ovis aries, UniProt P05979)
Urease: Urease (Canavalia ensiformis, UniProt P07374)
DRD1: D(1A) dopamine receptor (DRD1, Homo sapiens, UniProt P21728)

SMILES | target | test | conditions | IC50 [µM]
Cc1cc(-c2ccc(NC(=O)[C@H](CCCCNC(=O)CCN3C(=O)CC(SCC(=O)N[C@H](Cc4ccccc4)C(=O)N[C@H]4CSSC[C@@H](C(=O)N[C@H](C(=O)O)[C@@H](C)O)NC(=O)[C@H]([C@@H](C)O)NC(=O)[C@H](CCCCN)NC(=O)[C@@H](Cc5c[nH]c6ccccc56)NC(=O)[C@H](Cc5ccc(O)cc5)NC4=O)C3=O)NC(=O)CN3CCN(CC(=O)O)CCN(CC(=O)O)CCN(CC(=O)O)CC3)c(C)c2)ccc1N=Nc1ccc2c(S(=O)(=O)O)cc(S(=O)(=O)O)c(N)c2c1O (stereo partly shown) | Somatostatin receptor type 2 | ligand displacement |  | 0.00916
COCCN1CCN(c2nccc(NCc3ccccc3)n2)CC1 | BCHE | enzyme activity, inhibitor |  | > 100
CCCCCCCCCCCCNC(=S)NCCCC[C@H](NS(C)(=O)=O)C(=O)N[C@H](C)C(=O)N[C@@H](CCCNC(=N)N)C(=O)N1CCOCC1 | SIRT3 | enzyme activity, inhibitor |  | 55
COc1ccc(COc2c(OC)ccc3c2C[C@@H](C(=O)O)N(c2nc4ccc(C#N)cc4o2)C3)cn1 | Type-2 angiotensin II receptor (AGTR2, Homo sapiens, UniProt P50052) | cell-free assay, TR-FRET |  | 0.046
Cc1c(Br)cc(NC(=O)C(c2ccccc2)S(=O)(=O)O)cc1Br (stereo not shown) | PTPN9 | enzyme activity, inhibitor, absorbance |  | > 200
Cc1cnc(-c2ccc(-c3ccc(NC(=O)Nc4c(F)cc(F)cc4F)cc3F)c3c2C(=O)NC3)[nH]1 | NTRK2 | enzyme activity, inhibitor |  | 0.0065
C[C@@H](O)[C@@H]1NC(=O)[C@H](CCCCN)NC(=O)[C@@H](Cc2c[nH]c3ccccc23)NC(=O)[C@H](Cc2ccc(O)cc2)NC(=O)[C@@H](NC(=O)[C@@H](Cc2ccccc2)NC(=O)CCC(C(=O)O)N2CCN(CC(=O)O)CCN(C(CCC(=O)O)C(=O)O)CC2)CSSC[C@@H](C(=O)N[C@H](CO)[C@@H](C)O)NC1=O (stereo partly shown) | Somatostatin receptor type 2 | ligand displacement, radioligand |  | 0.0337
N[C@@H](Cc1ccccc1)C(=O)N[C@@H](Cc1ccccc1)C(=O)N[C@@H](CC(=O)O)C(=O)O | PTPN11 | enzyme activity, inhibitor, absorbance | pH 7.4 | 114
CCOC(F)(F)c1nnc2cnc(-c3cnc(OCC(F)(F)F)c(F)c3)cn12 | Sodium channel protein type 8 subunit alpha (Scn8a, Mus musculus, UniProt Q9WTU3) | ion current, inhibitor, patch clamp |  | 0.145
[O-][S+]1CCN(c2nccc(NCc3ccccc3)n2)CC1 | BCHE | enzyme activity, inhibitor |  | > 100
CC(C)(C)n1nc(-c2ccc3nc(OC4CC4)ccc3c2)c(C(N)=O)c1N | Calcium/calmodulin-dependent protein kinase type 1D (CAMK1D, Homo sapiens, UniProt Q8IU85) | cell-free assay |  | > 10
CC[C@@H](C(=O)Nc1ccc(C(N)=O)c(F)c1)n1cc(OC)c(-c2cc(Cl)ccc2-n2cc(C(F)(F)F)nn2)cc1=O | Coagulation factor VII (F7, Homo sapiens, UniProt P08709) | enzyme activity, inhibitor |  | 1.9
O=C1Nc2ccccc2/C1=C1/Nc2ccccc2/C1=N\O | Ribosomal protein S6 kinase alpha-3, N-terminal kinase domain (RPS6KA3, Homo sapiens, UniProt P51812) | enzyme activity, inhibitor, FP |  | 1
N[C@@H](CC(=O)O)C(=O)N[C@@H](Cc1ccccc1)C(=O)O | PTPN11 | enzyme activity, inhibitor, absorbance | pH 7.4 | 109
COc1ccc(Nc2c(-c3ccc(S(C)(=O)=O)cc3)nc3cccc(C)n23)cc1 | PTGS1 | enzyme activity, inhibitor, fluorescence |  | 21.1
O=Cc1ccc2[nH]ncc2c1 | Ribosomal protein S6 kinase alpha-3 (RPS6KA3, Homo sapiens, UniProt P51812, C436V) | enzyme activity, inhibitor |  | ~350
O=[N+]([O-])c1ccc(NC(=S)N2CCc3ccccc3C2)c(Cl)c1 | Urease | enzyme activity, inhibitor, absorbance |  | 25.5

SMILES | target | test | conditions | IC50 [µM]
CC(=O)NO | Urease | enzyme activity, inhibitor |  | 20.4
Cc1cc(Nc2cc(CN3CCOCC3)c3nc(C)c(Cc4ccc(Cl)cc4F)n3n2)n[nH]1 | NTRK2 | enzyme activity, inhibitor, TR-FRET |  | 0.095
C[C@@H](N)COc1ccc(-c2cnc3ccc(N[C@H](C)c4cccc(F)c4)nn23)cc1 | NTRK2 | enzyme activity, inhibitor |  | 0.0055
CC1=C[C@@]2(C[C@H](C)[C@H]3CC=C(C)C(=O)[C@@H]3O2)OC1=O | PTPN11 | enzyme activity, inhibitor |  | > 500
FC(F)(F)c1ccc(CN2CCN(c3nccc(NCc4ccccc4)n3)CC2)cc1 | BCHE | enzyme activity, inhibitor |  | > 100
O=C(O)/C=C/c1ccc(-c2ccc(F)cc2)c(Cl)c1 | PTPN11 | enzyme activity, inhibitor, fluorescence |  | 2.11
CS(=O)(=O)c1ccc(-c2nc3ccccn3c2Nc2ccccc2)cc1 | PTGS1 | enzyme activity, inhibitor, fluorescence |  | 18.1
COC(=O)[C@H](Cc1ccc(OP(=O)(O)O)c(OP(=O)(O)O)c1)NC(=O)OCC1c2ccccc2-c2ccccc21 | Signal transducer and activator of transcription 5A, SH2 (Homo sapiens, UniProt P42229) | ligand displacement, FP |  | 15.8
CC(=O)N1C[C@@H](CCN2CCC(c3c[nH]c4cc(Cl)ccc34)CC2)c2ccccc21 | Sodium-dependent serotonin transporter (SLC6A4, Homo sapiens, UniProt P31645) | ligand displacement, radioligand | cell membranes | 0.242
N#CC1(c2ccc(NC(=O)c3cccnc3NCc3ccncc3)cc2)CCCC1 | Mitogen-activated protein kinase kinase kinase 20 (MAP3K20, Homo sapiens, UniProt Q9NYL2) | enzyme activity, inhibitor, mass spectrometry |  | 0.21
Cc1cccc2nc(-c3ccc(S(C)(=O)=O)cc3)c(Nc3ccccc3)n12 | PTGS1 | enzyme activity, inhibitor, fluorescence |  | 24.6
CC1Cc2ccccc2N1C(=O)NCCCCN(C)[C@@H]1Cc2cccc3[nH]c(=O)n(c23)C1 (mixture of isomers) | DRD1 | ligand displacement, radioligand |  | > 10
Oc1cc2c(cc1OCC(F)F)CCN1Cc3c(c(Br)cc(O)c3OCC(F)F)C[C@@H]21 | DRD1 | cAMP, antagonist, TR-FRET |  | 0.23
N[C@@H](Cc1ccc(C(F)(F)P(=O)(O)O)cc1)C(=O)O | PTPN9 | enzyme activity, inhibitor, absorbance |  | 11500
CCCCCCCCCCCCNC(=S)NCCCC[C@H](NC(C)=O)C(=O)N[C@@H](C)C(=O)N[C@@H](CCCNC(=N)N)C(N)=O | SIRT3 | enzyme activity, inhibitor |  | 2.2
CN1CCN(c2ccc(Nc3ncc4cc(C#N)c(=O)n(C5CCCC5)c4n3)cc2)CC1 | Mitogen-activated protein kinase kinase kinase 9 (MAP3K9, Homo sapiens, UniProt P80192) | enzyme activity, inhibitor |  | 0.477
CC1=C[C@@]2(C[C@H](C)[C@H]3CC=C(CO)C(=O)[C@@H]3O2)OC1=O | PTPN11 | enzyme activity, inhibitor |  | 48.2
